Calls of active or inactive are those of the source. The calls are words filed in the database; no cut-off is given here.
Experiments:
[1] = biological target: Amyloid-beta precursor protein (Homo sapiens) (UniProt P05067); assay: Inhibition of amyloid beta (1 to 42) (unknown origin) aggregation assessed as reduction in intensity of fluorescence plateau of aggregation at 10 uM using compound dissolved in DMSO measured after 42 hrs by Thioflavin T fluorescence assay relative to control; parameters: scale not given: the % may be the effect or the level left
Amyloid-beta precursor protein (Homo sapiens), sequence (P05067 whole entry, the tested form may be a part): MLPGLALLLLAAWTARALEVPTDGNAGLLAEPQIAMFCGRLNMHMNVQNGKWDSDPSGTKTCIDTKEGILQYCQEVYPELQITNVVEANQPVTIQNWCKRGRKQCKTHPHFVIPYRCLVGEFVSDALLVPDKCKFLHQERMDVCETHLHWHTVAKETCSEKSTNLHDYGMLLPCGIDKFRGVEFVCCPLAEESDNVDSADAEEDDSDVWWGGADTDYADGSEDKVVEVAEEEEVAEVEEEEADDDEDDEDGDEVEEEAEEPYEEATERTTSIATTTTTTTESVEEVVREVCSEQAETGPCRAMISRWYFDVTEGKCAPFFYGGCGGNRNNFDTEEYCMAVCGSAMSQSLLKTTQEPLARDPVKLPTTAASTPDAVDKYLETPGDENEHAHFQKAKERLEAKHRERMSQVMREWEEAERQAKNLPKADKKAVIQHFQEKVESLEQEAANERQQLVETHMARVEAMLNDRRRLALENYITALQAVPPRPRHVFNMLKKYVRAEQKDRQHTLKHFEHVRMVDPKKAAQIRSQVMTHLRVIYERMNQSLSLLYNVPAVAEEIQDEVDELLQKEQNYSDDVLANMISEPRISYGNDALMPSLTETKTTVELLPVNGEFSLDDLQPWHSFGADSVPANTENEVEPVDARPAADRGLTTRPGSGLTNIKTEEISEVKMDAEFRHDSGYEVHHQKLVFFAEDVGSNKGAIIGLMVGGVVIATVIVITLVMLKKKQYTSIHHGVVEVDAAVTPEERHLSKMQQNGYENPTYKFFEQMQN
How it was run: (§1)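 Aβ1-42 dissolved in 1% aqueous ammonia at 1 mM, diluted to 0.2 mM in 10 mM Tris-HCl, 100 mM NaCl pH 7.4 just before use. Final 10 µM peptide added to 40 µM ThT with compound (final DMSO 0.5% v/v), room temperature. Triplicate wells, ex/em 440/480 nm for 42 h, read 2–4 times on different days. t1/2 extension and plateau F reduction are computed as % of peptide-alone values.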

[2] = biological target: Amyloid-beta precursor protein (Homo sapiens) (UniProt P05067); assay: Inhibition of amyloid beta (1 to 42) (unknown origin) aggregation assessed as reduction in intensity of fluorescence plateau of aggregation at 100 uM using compound dissolved in DMSO measured after 42 hrs by Thioflavin T fluorescence assay relative to control; parameters: scale not given: the % may be the effect or the level left; how it was run: as §1
[3] = biological target: Amyloid-beta precursor protein (Homo sapiens) (UniProt P05067); assay: Inhibition of amyloid beta (1 to 42) (unknown origin) aggregation assessed as increase in time of half-life of aggregation at 10 uM using compound dissolved in DMSO measured after 42 hrs by Thioflavin T fluorescence assay relative to control; parameters: scale not given: the % may be the effect or the level left; how it was run: as §1
[4] = biological target: Amyloid-beta precursor protein (Homo sapiens) (UniProt P05067); assay: Inhibition of amyloid beta (1 to 42) (unknown origin) aggregation assessed as increase in time of half-life of aggregation at 100 uM using compound dissolved in DMSO measured after 42 hrs by Thioflavin T fluorescence assay relative to control; parameters: scale not given: the % may be the effect or the level left; how it was run: as §1
[5] = biological target: Amyloid-beta precursor protein (Homo sapiens) (UniProt P05067); assay: Inhibition of amyloid beta (1 to 42) (unknown origin) aggregation at 1 to 100 uM treated at 19 to 44 hrs after fibrillization kinetics by Thioflavin T fluorescence assay
How it was run: (§2)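 Same ThT set-up (10 µM Aβ1-42, 40 µM ThT, Tris-HCl/NaCl pH 7.4, room temperature, 440/480 nm), except compound is added at the start of kinetics or 3, 19 or 44 h after it. Tested at 1:1 and 10:1 compound/peptide ratios.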

[6] = biological target: Amyloid-beta precursor protein (Homo sapiens) (UniProt P05067); assay: Inhibition of amyloid beta (1 to 42) (unknown origin) aggregation assessed as increase in time of half-life of aggregation at 1 uM using compound dissolved in DMSO measured after 42 hrs by Thioflavin T fluorescence assay relative to control; how it was run: as §1
[7] = biological target: Amyloid-beta precursor protein (Homo sapiens) (UniProt P05067); assay: Inhibition of amyloid beta (1 to 42) (unknown origin) oligomerization assessed as amyloid beta monomer level at 100 uM after 12 hrs by capillary electrophoresis method (reference value: 0%); parameters: scale not given: the % may be the effect or the level left
How it was run: (§3)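 Aβ1-42 reconstituted at 100 µM final in 20 mM phosphate pH 7.4 with 2.5% v/v DMSO (compound stock or control), compound at 10:1 ratio. Profiles taken at 0, 2, 6 and 12 h. CE in fused silica capillary, 80 mM phosphate pH 7.4, −30 kV, 20°C, UV 190 nm. Monomer peak area is related to that of peptide alone at 0 h.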

[8] = biological target: Amyloid-beta precursor protein (Homo sapiens) (UniProt P05067); assay: Inhibition of amyloid beta (1 to 42) (unknown origin) aggregation assessed as reduction in intensity of fluorescence plateau of aggregation at 1 uM using compound dissolved in DMSO measured after 42 hrs by Thioflavin T fluorescence assay relative to control; parameters: scale not given: the % may be the effect or the level left; how it was run: as §1
[9] = biological target: Amyloid-beta precursor protein (Homo sapiens) (UniProt P05067); assay: Inhibition of amyloid beta (1 to 42) (unknown origin) oligomerization assessed as amyloid beta monomer level at 100 uM after 6 hrs by capillary electrophoresis method (reference value: 4%); parameters: scale not given: the % may be the effect or the level left; how it was run: as §3
[10] = biological target: Amyloid-beta precursor protein (Homo sapiens) (UniProt P05067); assay: Inhibition of amyloid beta (1 to 42) (unknown origin) aggregation at 1 to 100 uM treated immediately or 3 hrs after fibrillization kinetics by Thioflavin T fluorescence assay; how it was run: as §2
[11] = biological target: Amyloid-beta precursor protein (Homo sapiens) (UniProt P05067); assay: Inhibition of amyloid beta (1 to 42) (unknown origin) oligomerization assessed as increase in amyloid beta monomer level at 100 uM up to 2 hrs by capillary electrophoresis method; how it was run: as §3
[12] = biological target: Amyloid-beta precursor protein (Homo sapiens) (UniProt P05067); assay: Inhibition of amyloid beta (1 to 42) (unknown origin) aggregation assessed as reduction in intensity of fluorescence plateau of aggregation at 100 uM using compound dissolved in water measured after 42 hrs by Thioflavin T fluorescence assay relative to control; parameters: scale not given: the % may be the effect or the level left
How it was run: (§4)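 ThT kinetics of 10 µM Aβ1-42 (from 1 mM ammonia stock, diluted in 10 mM Tris-HCl, 100 mM NaCl, pH 7.4) with 40 µM ThT at room temperature. Compound is dissolved in water (0.5% v/v) rather than DMSO and used at 10:1 compound/peptide. Fluorescence 440/480 nm over 42 h. t1/2 and plateau F are expressed as % change versus peptide alone.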

[13] = biological target: Amyloid-beta precursor protein (Homo sapiens) (UniProt P05067); assay: Inhibition of amyloid beta (1 to 42) (unknown origin) aggregation assessed as increase in time of half-life of aggregation at 100 uM using compound dissolved in water measured after 42 hrs by Thioflavin T fluorescence assay relative to control; parameters: scale not given: the % may be the effect or the level left; how it was run: as §4
[14] = biological target: Amyloid-beta precursor protein (Homo sapiens) (UniProt P05067); assay: Inhibition of amyloid beta (1 to 42) (unknown origin) aggregation at 100 uM after 42 hrs by uranyl acetate staining based transmission electron microscopic method
How it was run: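 Samples are prepared as for ThT: 10 µM Aβ1-42 in 10 mM Tris-HCl, 100 mM NaCl pH 7.4, ±100 µM compound, incubated 42 h. Aliquots adsorbed 2 min on 300-mesh carbon grids, washed, dried, negatively stained 45 s and imaged by TEM.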

SMILES	Activity [1]	Activity [2]	Activity [3]	Activity [4]	inhibition [5]	Activity [6]	Activity [7] [%]	Activity [8]	Activity [9] [%]	inhibition [10]	inhibition [11]	Activity [12] [%]	Activity [13] [%]	inhibition [14]
COc1ccc(NC(C)=O)cc1C(=O)NNC(=O)[C@H](CCCCN)NC(=O)[C@@H]1CCCN1[C@@H]1CN(C(=O)[C@@H](NC(=O)[C@H](C)N)C(C)C)CC[C@H]1N	inactive	18%	inactive	inactive	–	–	–	–	–	–	–	–	–	–
COc1ccc(NC(C)=O)cc1C(=O)NNC(=O)[C@H](CCCCN)NC(=O)[C@@H]1CCCN1[C@@H]1CN(C(=O)[C@@H](NC(=O)[C@H](C)N)C(C)C)CC[C@H]1NS(=O)(=O)c1ccc(C)cc1	38%	66%	36%	76%	inactive	inactive	31	38%	49	Active	inactive	81	96	Active
COc1ccc(NC(C)=O)cc1C(=O)NNC(=O)[C@H](CCCCN)NC(=O)[C@@H]1CCCN1[C@@H]1CN(C(=O)[C@@H](NC(=O)[C@H](C)NC(=O)OC(C)(C)C)C(C)C)CC[C@H]1NS(=O)(=O)c1ccc(C)cc1	inactive	inactive	23%	59%	–	–	–	–	–	–	–	–	–	–
COc1ccc(NC(C)=O)cc1C(=O)NNC(=O)[C@H](CCCCN)NC(=O)[C@@H]1CCCN1[C@@H]1CN(C(=O)[C@@H](NC(=O)[C@H](C)N)C(C)C)CC[C@H]1NC(=O)OC(C)(C)C	inactive	43%	13%	29%	–	–	–	–	–	–	–	–	–	–
CSCC[C@H](NC(=O)[C@H](CC(C)C)NC(=O)CN)C(=O)N[C@H](C(=O)NCC(=O)N1CC[C@@H](NS(=O)(=O)c2ccc(C)cc2)[C@H](N2CCC[C@H]2C(=O)N[C@@H](CCCCN)C(=O)N[C@@H](CC(C)C)C(=O)N[C@H](C(=O)N[C@@H](Cc2ccccc2)C(=O)N[C@@H](Cc2ccccc2)C(N)=O)C(C)C)C1)C(C)C	90%	97%	inactive	inactive	–	–	–	–	–	–	–	–	–	–
COc1ccc(NC(C)=O)cc1C(=O)NNC(=O)[C@H](CCCCNC(=O)OCc1ccccc1)NC(=O)[C@@H]1CCCN1[C@@H]1CN(C(=O)[C@@H](NC(=O)[C@H](C)NC(=O)OC(C)(C)C)C(C)C)CC[C@H]1NS(=O)(=O)c1ccc(C)cc1	inactive	inactive	inactive	inactive	–	–	–	–	–	–	–	–	–	–
COc1ccc(NC(C)=O)cc1C(=O)NNC(=O)[C@H](CCCCN)NC(=O)[C@@H]1CCCN1[C@@H]1CN(C(=O)[C@@H](NC(=O)[C@H](C)NC(=O)[C@@H](N)C(C)C)C(C)C)CC[C@H]1NS(=O)(=O)c1ccc(C)cc1	inactive	32%	inactive	30%	–	inactive	–	inactive	–	–	–	35	58	–
COc1ccc(NC(C)=O)cc1C(=O)NNC(=O)[C@H](CCCCN)NC(=O)[C@@H]1CCCN1[C@@H]1CN(C(=O)[C@@H](NC(=O)[C@H](C)N)C(C)C)CC[C@H]1NS(=O)(=O)c1ccc(N)cc1	inactive	54%	27%	56%	–	–	–	–	–	–	–	–	–	Active
COC(=O)[C@@H]1CCCN1[C@@H]1CNCC[C@H]1NS(=O)(=O)c1ccc(C)cc1	inactive	23%	inactive	inactive	–	–	–	–	–	–	–	–	–	–
